Source: PubChem BioAssay (The Scripps Research Institute Molecular Screening Center)
PAD4 inh: PAD4 (human) enzyme inhibition; 330,000 tested, 0.41% active; AID 485272; Q9UM07; recombinant PAD4, RCA probe fluorescence polarization; inhibition, % at 6.36 µM;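 active = percent inhibition above a cutoff equal to the mean of all tested compounds plus 3 SD, cut at about 15% in these data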;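 note: 0% = PAD4 with RCA probe and DMSO and 100% = probe without PAD4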
Target sequence (Q9UM07 whole entry, looked up): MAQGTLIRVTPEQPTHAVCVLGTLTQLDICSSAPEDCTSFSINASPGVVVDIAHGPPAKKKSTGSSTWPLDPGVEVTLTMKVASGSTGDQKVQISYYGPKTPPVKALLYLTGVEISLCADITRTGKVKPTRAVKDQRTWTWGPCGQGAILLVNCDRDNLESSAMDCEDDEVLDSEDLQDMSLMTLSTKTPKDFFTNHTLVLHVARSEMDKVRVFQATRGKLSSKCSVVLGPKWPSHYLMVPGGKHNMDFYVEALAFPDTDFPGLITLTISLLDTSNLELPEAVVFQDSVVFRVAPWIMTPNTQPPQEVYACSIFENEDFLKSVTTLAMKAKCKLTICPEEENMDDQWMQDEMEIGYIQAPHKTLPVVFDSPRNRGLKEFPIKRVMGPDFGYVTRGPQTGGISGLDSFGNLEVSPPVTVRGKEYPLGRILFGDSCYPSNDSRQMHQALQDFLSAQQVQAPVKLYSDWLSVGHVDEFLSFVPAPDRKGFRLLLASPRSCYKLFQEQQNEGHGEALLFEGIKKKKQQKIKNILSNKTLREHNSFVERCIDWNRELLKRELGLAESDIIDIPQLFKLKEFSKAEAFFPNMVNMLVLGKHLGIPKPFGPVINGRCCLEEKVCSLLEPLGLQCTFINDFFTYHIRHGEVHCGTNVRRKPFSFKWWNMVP
Fh CTSL1 inh: blocks F. hepatica cathepsin L1 in PFM18AAP counter-screen; recombinant F. hepatica cathepsin L1, Z-Leu-Arg-MCA fluorescence; inhibition, % at 5.96 µM; 300,000 tested, 0.49% active;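 active = inhibition above the mean of all tested compounds plus 3 SD, set per screening campaign, cut at about 17% in these data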;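 note: 0% = plate median of test compound wells and 100% = 1 µM Z-Phe-Ala-diazomethylketone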
TDP2 absorb: TDP2 (human) inhibition, absorbance primary screen. inhibition, % at 12.8 µM. recombinant TDP2, T5PNP hydrolysis, p-nitrophenol absorbance 415 nm. 370,000 tested, 0.34% active. AID 720702;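 active = inhibition above the mean of all tested compounds plus 3 SD, set per campaign, cut at about 25% in these data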;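 note: 0% = DMSO with enzyme and 100% = buffer with substrate but no TDP2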
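System: recombinant human TDP2 / Amount: 120 nM TDP2 per well / Also added: 5 mM T5PNP chromogenic substrate / Doses: 12.8 µM single point, 1% DMSO / Incubation: 2 h at 37 °C / Detection: p-Nitrophenol epi absorbance / Evaluation: % inhibition relative to enzyme-containing and enzyme-free wells / Repeats: singlicate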
PRMT1 FP inh: PRMT1 (human) inhibition, primary screen; Q99873; recombinant PRMT1, activity-based probe fluorescence polarization; inhibition, % at 2.79 µM; 370,000 tested, 1.3% active; AID 652257;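 active = inhibition above about 21% made by adding two undisclosed values, limit read from the data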
GSTO1 counter: counter-screen for RBBP9 inhibitors: inhibitors of human GSTO1 | recombinant GSTO1, activity-based probe fluorescence polarization | P78417 | AID 1974 | 300,000 tested, 1.1% active | inhibition, % at 5.96 µM;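 active = inhibition above the campaign mean inhibition plus 3 SD, cut at about 35% in these data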;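 note: 0% = GSTO1-1 with DMSO and 100% = wells lacking GSTO1-1 enzyme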
* marks the source's active call; other numbers are inactive results; . = not tested or not shown. Compounds with a hit are over-represented: about 2.5% of the library has one in this group of screens.

SMILES	PAD4 inh	Fh CTSL1 inh	TDP2 absorb	PRMT1 FP inh	GSTO1 counter
CC1CCC(NC(=O)CCS(=O)(=O)c2ccc3c(c2)NC(=O)CS3)CC1 (stereo unspecified)	-3.5	1.3	-11.9	-6.4	7.7
CC/C(=N/Nc1cccc(C)c1)c1cnnc(SC)n1	-12.2	-6.2	6.5	-1.0	49.5*
CC=CCn1c(SCc2ccccc2)nc2c1c(=O)[nH]c(=O)n2C	.	.	2.7	24.0*	.
OC(c1ccccc1)(c1ccccc1)C1CCN(CCCOc2ccc(OC(F)(F)F)cc2)CC1	.	.	-0.3	-7.4	.
N[C@@H](C(=O)N[C@@H]1C(=O)N2C(C(=O)O)=C(Cl)CS[C@H]12)c1ccccc1	2.3	-0.3	-2.7	45.5*	2.2
COc1ccc(-c2nnc(SCc3c(F)cccc3F)n2N)cc1	.	.	-4.3	1.6	.
CN1CCN(C(=S)NC(=O)c2ccc(Br)cc2)CC1	0.8	2.5	-8.0	-2.3	2.8
CCOc1ccc(S(=O)(=O)NCCC(=O)NCC(c2ccc(F)cc2)N2CCOCC2)cc1 (stereo unspecified)	0.5	18.1*	-11.1	-0.2	4.2
O=C(N=C1N(Cc2ccccc2)C[C@]2(C=C3CCCCC3n3c(=O)n(-c4ccccc4)c(=O)n32)N1C(=O)OCc1ccccc1)c1ccccc1 (stereo partly specified)	.	.	7.5	-0.8	.
COc1cc(CC(=O)OCC(=O)NC2CC2)cc(OC)c1OC	-1.8	46.1*	2.9	-3.5	-2.9
COc1ccc(CCCC(=O)Nc2cc(C)ccc2OC)cc1	1.2	3.5	-1.4	0.1	4.9
Cc1cc(C)c(C)c(OC(=O)c2sc(Cl)nc2C)c1	-0.3	-1.1	-9.4	-0.8	36.1*
Cc1cc(C)c2cc(CN(Cc3ccc4c(c3)OCO4)Cc3nnnn3Cc3ccco3)c(=O)[nH]c2c1	0.2	2.6	-1.8	5.4	-5.6
CCn1c2ccccc2c2cc(C=Nn3c(-c4ccccc4C)n[nH]c3=S)ccc21	.	.	-3.2	22.7*	.
COC(=O)CN(C#N)c1nc(OC)nc(N(C)C)n1	1.8	39.9*	5.0	-0.2	4.9
COc1cc(NC(=S)N2CCN(c3ccccn3)CC2)c(OC)cc1Cl	-3.6	1.7	1.4	22.0*	6.8
CCOC(=O)c1ccc(-c2ccc3ncnc(NCc4csc(C)n4)c3c2)o1	.	.	8.5	5.2	.
CCC(=O)N(Cc1ccco1)c1nc(C(=O)Nc2ccc(Cl)cc2)c(C)s1	-6.5	3.4	-6.8	21.3*	-8.7
O=C(O)C1C2C=CC(C2)C1C(=O)Nc1ccc2c(c1)OCCO2 (stereo unspecified)	-1.9	0.0	.	.	-1.7
COc1ccc(OC)c(S(=O)(=O)N2CCCCC2C(=O)N2CCN(c3ccccc3F)CC2)c1 (stereo unspecified)	.	.	-0.2	11.1	.
CCNc1nc(SC)nc(N(C#N)CC(=O)OC)n1	-0.7	62.2*	16.1	2.4	-3.2
Cc1ccc(NC(=O)/C=C\C(=O)NCC(=O)O)cc1	1.6	-1.1	-2.8	24.3*	3.3
Cc1ccc(S(=O)(=O)CS(=O)(=O)c2ccc(C)cc2)cc1	.	.	8.7	-3.4	.
Cc1ccc(Nc2ccc(C(N)=O)cc2[N+](=O)[O-])cc1C	1.5	-4.0	8.0	2.1	4.2
O=C(OCc1cn(Cc2ccccc2C(F)(F)F)nn1)N1CCOCC1	.	.	4.8	-3.9	.
SMILES	PAD4 inh	Fh CTSL1 inh	TDP2 absorb	PRMT1 FP inh	GSTO1 counter
CC(C)CC(NC(=O)c1ccc(Cl)cc1)C(=O)OCC(=O)c1ccc2c(c1)NC(=O)CO2 (stereo unspecified)	4.3	24.6*	8.7	-1.0	5.3
N#CCC(N)=C(C#N)C#N	-13.0	2.8	6.0	1.3	78.8*
CC1=NN(C(=S)Nc2ccccc2)C(c2ccccc2)C1 (stereo unspecified)	-1.5	-3.4	3.4	1.7	-6.1
CCOC(=O)NC[C@@]1(C(=O)OC)CC(=O)N(C)[C@@H]1c1ccccc1	.	.	9.3	0.6	.
Clc1ccc(-c2ccc(C=Nc3ccc(N4CCOCC4)cc3)o2)c(Cl)c1	-3.0	1.2	11.2	-1.5	25.5
Nc1c(C(=O)c2ccccc2)sc(Nc2ccccc2)c1S(=O)(=O)c1ccccc1	-0.7	18.8*	-10.2	3.1	0.8
Nc1c(/C=C2/C=CC(=O)C(O)=C2)c(=O)nc2sc(CC(=O)N3CCCCC3)nn12	2.7	1.4	-13.1	0.9	41.5*
N/C(=N\OS(=O)(=O)c1ccc2ccccc2c1)c1cccnc1	-1.6	2.1	-13.1	3.5	1.5
N/C(=N\OS(=O)(=O)c1ccc2ccccc2c1)c1ccncc1	0.8	42.6*	1.9	-1.0	10.5
COc1ccc([C@H]2OC(=O)C[C@H]2C(=O)N2CCN(c3ccccc3Cl)CC2)cc1OC	.	.	-11.0	-1.3	.
CN(C)c1nc(C#N)nc(N2CCOCC2)n1	6.8	52.8*	8.1	-1.5	1.9
COC(=O)[C@]12C[C@H](CC(=O)NCc3cccc(C(F)(F)F)c3)C(=O)N(Cc3ccc4c(c3)OCO4)C1=C[C@H](C(C)C)O[C@@H]2C1CC1	.	.	4.3	-0.8	.
O=C(c1cccc(F)c1F)N1CCCC(c2nc(-c3cccs3)no2)C1 (stereo unspecified)	.	.	7.2	3.8	.
CC1(OC(=O)CCc2ccccc2)C(=O)C=C2C=C3CCCN3C=C2C1=O (stereo unspecified)	-10.7	-0.6	8.5	11.0	36.5*
CC(C)(C)c1ccc(O)c(N=Cc2cc(Br)ccc2O)c1	-2.9	-4.1	15.0	21.3*	35.2*
COC(=O)C1CN(S(=O)(=O)c2ccccc2)CCN1S(=O)(=O)c1ccccc1 (stereo unspecified)	-5.0	58.4*	6.2	5.8	-0.4
O=C(CSC1=NCCN1)NC1CCCCCC1	0.4	-2.1	-2.5	5.2	1.1
O=C(CNC(=O)c1ccccc1)OC(C(=O)Nc1cc(C(F)(F)F)ccc1Cl)c1ccccc1 (stereo unspecified)	1.4	28.3*	-4.0	-0.5	-0.4
CC(=O)Oc1ccc(/C=C2\N=C(C3CCCCC3)OC2=O)cc1	-1.1	23.1*	-0.1	1.4	-3.5
COc1ccc(-c2nc3cc(C)c(Br)c(C)n3c2Cc2ccccc2C(F)(F)F)cc1OC	.	.	8.5	2.9	.
O=C(Nc1cccc(S(=O)(=O)NC2=NCCC2)c1)c1cc(-c2ccco2)nc2ccccc12	-6.2	1.7	-1.2	14.4	60.5*
Cc1cc(C(=O)OCC(=O)c2ccc(Cl)c([N+](=O)[O-])c2)c2cccc(C)c2n1	-1.4	-2.2	3.0	-2.1	36.6*
Cc1ccc2c(c1)/C(=N/OS(=O)(=O)c1ccccc1)CCS2	2.3	-3.6	6.9	0.3	-2.2
Cc1nn(-c2ccccc2)c2c1C(c1ccc(F)cc1F)C(C#N)=C(N)O2 (stereo unspecified)	5.9	-1.4	62.1*	-1.2	27.1
CC(C)c1ccc(C2CC(c3ccc(Br)cc3)=NN2C(N)=S)cc1 (stereo unspecified)	2.5	19.9*	-6.9	-1.8	0.6
O=C(CSc1nncn1-c1ccccn1)Nc1ccccc1Cl	-2.7	-3.8	9.3	2.2	3.8
C=CCN1[C@H](CC(C)C)COc2cc(N3CCCC3)ccc2S1(=O)=O	.	.	-2.2	-0.1	.
COC(=O)[C@H]1C[C@@]2(N3CCCCC3)c3ccccc3N(C(=O)OC(C)(C)C)[C@H]2N1C(=O)OC(C)(C)C	.	.	-2.5	-2.3	.
